# High-throughput results: PubChem, Broad Institute
# Compounds with a hit are over-represented: about 1.9% of the library has one in this group of screens.
# PglD DTNB: blocks C. jejuni PglD acetyltransferase activity; actives 0.098% (n = 360,000); purified PglD enzyme, DTNB colorimetric CoA detection; inhibition, % at 12.5 µM; in the data active means inhibition above about 16%, passing the limit was not always enough
# RAD52 inh: inhibitors of human RAD52 DNA annealing; AID 651710; recombinant RAD52 DNA annealing, FRET fluorescence; actives 0.46% (n = 360,000); inhibition, % at 18.7 µM; P43351;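 active means every replicate showing at least 50% inhibition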
# Target sequence (P43351 whole entry, looked up): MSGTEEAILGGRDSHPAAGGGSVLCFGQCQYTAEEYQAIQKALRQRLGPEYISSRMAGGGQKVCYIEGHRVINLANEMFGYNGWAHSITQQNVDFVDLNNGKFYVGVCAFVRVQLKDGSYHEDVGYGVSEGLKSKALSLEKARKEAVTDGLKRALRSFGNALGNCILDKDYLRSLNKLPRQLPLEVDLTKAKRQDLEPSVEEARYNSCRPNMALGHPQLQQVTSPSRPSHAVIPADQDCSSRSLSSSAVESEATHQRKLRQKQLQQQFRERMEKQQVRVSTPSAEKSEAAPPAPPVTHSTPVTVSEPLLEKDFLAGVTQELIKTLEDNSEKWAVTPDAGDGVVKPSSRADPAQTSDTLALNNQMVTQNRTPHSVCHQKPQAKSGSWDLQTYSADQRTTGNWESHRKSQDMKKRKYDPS
# Cneo AK release: Cryptococcus neoformans lysis via adenylate kinase release; C. neoformans lysis, adenylate kinase release luminescence, 4 h; normalised: neutral wells 0, clomiphene wells 100; actives 0.2% (n = 360,000); lysis activity, % at 15 µM; AID 651654;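 active means mean lysis activity across replicates of at least 80%, whatever share of replicates individually reach that level; inactive means mean lysis activity below 80%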
#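 Assay system: Cryptococcus neoformans yeast cells / Dosing: single-point compound dose / Timing: 4 h at 37 °C static, read 1 h later / Measured by: luminescence of released adenylate kinase using an AK detection reagent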
# RAD54 inh: RAD54 (human) branch migration inhibition. RAD54 Holliday junction branch migration, FAM/BHQ fluorescence. inhibition, % at 10.4 µM. actives 0.14% (n = 360,000). AID 602329;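 active means mean normalized replicate activity at least 40 and at least half of replicates scoring 40 or more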;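 further: inhibitors cause a drop in the FAM fluorescence signal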
# Ecoli rRNA inh: inhibitors of bacterial rRNA selective over humanized ribosomes | E. coli WT GFP vs humanized-ribosome RFP mutants, fluorescence, 24 h; stronger effect = lower value; DMSO median 0, no signal -100 | GFP signal change (wild-type ribosome), % (no concentration beside the values) | AID 720706 | actives 1.6% (n = 350,000);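 active means significant combined selectivity score with lowered wild-type GFP, culture density cut under 30%, mutant RFP and density less affected; inactive means any of these conditions unmet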
# Numbers stand for hits; – = inactive; · = no result shown.
SMILES,PglD DTNB,RAD52 inh,Cneo AK release,RAD54 inh,Ecoli rRNA inh
CC1CCCN(C(=O)Cc2cccc3ccccc23)C1 (stereo not given),–,–,–,–,-28.6
CC(C)NC(=O)N(C)C[C@H]1OCCCC[C@H](C)Oc2ccc(NS(=O)(=O)c3cn(C)cn3)cc2C(=O)N([C@H](C)CO)C[C@@H]1C,–,–,–,–,–
CCc1ccc(C(=O)NC(=S)NCc2cccnc2)cc1,–,–,87,–,–
Cn1c(NCCN2CCCC2)nc2cc(-c3cccc(C(F)(F)F)c3)sc2c1=O,–,–,–,–,–
CN1[C@@H]2c3ccc(-c4ccccc4)c(=O)n3C[C@@H]2[C@@H](CO)[C@@H]1C(=O)Nc1ccccc1,–,–,–,–,–
C=CC(COCc1ccccc1)N(C(=O)OC(C)(C)C)S(=O)(=O)c1ccccc1Br (stereo not given),–,–,–,–,–
Cc1ccc(S(=O)(=O)NCC[C@H]2CC[C@H](NC(=O)C3CCOCC3)[C@H](CO)O2)cc1,–,–,–,–,–
COC(=O)[C@]12CCCCC=C1N(Cc1ccccc1)C(=O)[C@H](CC(=O)N1CCCCC1)C2,·,–,·,·,-25.9
Cc1ccccc1-c1ccc([C@H]2[C@@H](CO)N3CCCCN(S(=O)(=O)Cc4ccccc4)C[C@H]23)cc1,–,69,–,–,–
O=C(/C=C1\C(=O)Nc2ccccc21)/C=C1\C(=O)Nc2ccccc21,–,–,–,–,–
CCN(Cc1ccccc1)S(=O)(=O)c1ccc2c(c1)NC(=O)CS2,–,–,–,–,-35
S=C(Nc1ccc(Nc2ccccc2)cc1)Nc1ccccn1,·,–,·,·,-32
O=C(N/N=C/c1ccc([N+](=O)[O-])o1)c1cc2c(ccc3ccccc32)o1,·,–,·,·,-24
COC(=O)c1cc(NC(=O)c2cc3ccccc3o2)cc(C(=O)OC)c1,–,–,–,–,-23
CCOC(=O)[C@]12Cc3c(cc(OC)c(OC)c3OC)[C@H]1N(CCC(=O)OC)C(=O)c1cc(OC)ccc12,·,–,·,·,-24
COc1ccc(C#Cc2ccc([C@H]3[C@H](CO)N4CCCCN(C)C[C@@H]34)cc2)cc1,–,63,–,–,–
O=C(C[C@@H]1CC[C@@H](NS(=O)(=O)c2ccc(F)cc2)[C@@H](CO)O1)NCCN1CCCCC1,–,–,–,–,–
C[C@@H]1CN([C@H](C)CO)C(=O)CCCn2cc(nn2)CO[C@@H]1CN(C)C(=O)CCCN(C)C,–,–,105,–,·
O=C1CSc2ccc(S(=O)(=O)NCc3ccc(Cl)cc3)cc2N1,·,–,·,·,-30
CN1C(=O)c2cc(NC(=O)Cc3ccccc3)ccc2OC[C@H]2O[C@H](CC(=O)NC3CCC3)CC[C@H]21,–,–,–,–,–
C[C@@H]1CN(C)C(=O)Cc2cc(NS(C)(=O)=O)ccc2O[C@@H]1CN(C)S(C)(=O)=O,·,·,·,·,–
Oc1ccc(/C=N/Nc2ccnc3cc(Cl)ccc23)c(O)c1,–,–,–,–,-32.7
CCOc1ccc(N2C(=O)CC(Sc3nc(O)c(CC)c(=O)[nH]3)C2=O)cc1 (stereo not given),–,–,–,–,-39
Cc1ccc(-n2nc(C)c3c(C)c(CCC(=O)O)c(C)nc32)cc1,–,–,–,–,–
CC[C@@H]1CC=CC[C@@H](C)Oc2ccccc2C(=O)N(C)[C@H](C(C)C)C(=O)N1 (mixture of isomers),·,·,·,·,–
SMILES,PglD DTNB,RAD52 inh,Cneo AK release,RAD54 inh,Ecoli rRNA inh
CC(=O)/C(=N/Nc1ccc([N+](=O)[O-])cc1)N1CCCc2ccccc21,–,–,–,–,–
Cc1ccc(S(=O)(=O)N2C[C@@H](O)COC[C@H]3O[C@H](CC(=O)NCC4CCCCC4)CC[C@@H]32)cc1,–,82,–,–,–
CS(=O)(=O)N1[C@@H]2CN(CC3CC3)C[C@H]1C2c1ccc(Br)cc1 (stereo not given in full),·,·,·,·,–
N#C[C@@H]1[C@H](c2ccc(C3=CCCC3)cc2)[C@@H](CO)N1C(=O)C1CC1,–,–,–,–,–
C/C(=N\NC(=O)c1ccc(O)cc1)c1ccc(N2CCOCC2)cc1,·,–,·,·,–
CCOC(=O)c1ccc2[nH]c3c(c2c1)CCCC3O (stereo not given),·,–,·,·,-32
O=C(NC1CCCC1)N1CCCCN2[C@H](CO)[C@@H](c3ccc(-c4cncnc4)cc3)[C@@H]2C1,–,–,–,–,–
O=C1[C@H](Cc2ccc(C(F)(F)F)cc2)CCn2cc(nn2)COC[C@H]2CCCCN12,·,·,·,·,–
COc1ccc(-c2c[n+](CC(=O)c3ccccc3)c3n2CCCCC3)cc1,·,–,·,·,-49
CC(C)C(N)c1csc(Nc2nncc3ccccc23)n1 (stereo not given),–,–,–,–,–
Cc1onc(-c2ccccc2)c1C(=O)NNC(=S)NC(=O)c1ccc2c(c1)OCO2,–,–,–,–,-40
CCC(=O)N(C)CCc1cc2c(c(OC)c1/C=N/NS(=O)(=O)c1ccc(C)cc1)OCO2,–,–,–,–,-25.4
COc1cc2c(cc1Cl)C(=O)C(F)(c1ccccc1)C(=O)N2 (stereo not given),·,–,·,·,-29
Cc1ccc(S(=O)(=O)N(C)C[C@@H]2OCCCC[C@@H](C)Oc3ccc(NC(=O)CCCN(C)C)cc3C(=O)N([C@H](C)CO)C[C@@H]2C)cc1,–,–,–,–,–
CS(=O)(=O)Nc1ccc2c(c1)[C@@H]1C[C@@H](CC(=O)NC3CCCCC3)O[C@H](CO)[C@@H]1O2,–,–,–,–,–
O=C(O)CCNc1ccc(NCCC(=O)O)c2c1C(=O)c1ccccc1C2=O,·,–,·,·,–
O=C(N/N=C/c1ccc(Cl)cc1Cl)c1ccc2nc[nH]c2c1,–,–,–,–,-18
CCc1cccc(NS(=O)(=O)c2ccc3c(c2)NC(=O)C(C)S3)c1 (stereo not given),–,–,–,–,–
Oc1ccc(CN2CCN(Cc3ccccc3)CC2)c2cccnc12,–,·,–,–,·
NS(=O)(=O)c1ccc(Nc2nc(-c3cccc([N+](=O)[O-])c3)cs2)cc1,–,–,–,–,-27
Cc1c(Cl)cccc1NC(=S)N(Cc1cccs1)C1CCCC1,·,–,·,·,-22
O=C(C[C@@H]1CC[C@@H]2[C@H](COC[C@H](O)CN2S(=O)(=O)c2ccc(F)cc2)O1)NCC1CCCCC1,–,–,–,–,–
COC(=O)[C@@]1(Cc2ccccc2)[C@H]2C(=O)N(C)C(=O)[C@H]2[C@H]2CN=C(SCc3ccccc3)N21,–,–,–,–,-16.4
O=S(=O)(Nc1nc2ccccc2nc1NCC1CCCO1)c1cccc(Cl)c1 (stereo not given),–,–,–,–,-24
N#C[C@H]1[C@@H](c2ccc(C#CC3CCCC3)cc2)[C@@H](CO)N1C(=O)c1cccc(F)c1,·,·,·,·,–
COc1ccc(CNS(=O)(=O)c2ccc3c(c2)NC(=O)C(C)S3)cc1 (stereo not given),–,–,–,–,-19
COC(=O)[C@]12CCCCC=C1N(Cc1ccccc1)C(=O)[C@H](CC(=O)NCc1ccc(OC)c(OC)c1)C2,·,–,·,·,-20.5
